High-throughput results: PubChem, The Scripps Research Institute Molecular Screening Center
Sampled rows, rich in hits. Any-hit rate of the full collection: about 2.9%.
OX1R antag-1: antagonists of human orexin 1 receptor (OX1R); OX1R-expressing cells, FRET antagonist read-out; inhibition, % at 6.6 µM; actives 1.8% (n = 330,000); AID 485270; in the data active means inhibition mostly above about 38%, no sharp cut-off; inactive means mostly below about 40%;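 further: 0% = agonist challenge alone and 100% = reference antagonist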
Target sequence (O43613 whole entry, looked up): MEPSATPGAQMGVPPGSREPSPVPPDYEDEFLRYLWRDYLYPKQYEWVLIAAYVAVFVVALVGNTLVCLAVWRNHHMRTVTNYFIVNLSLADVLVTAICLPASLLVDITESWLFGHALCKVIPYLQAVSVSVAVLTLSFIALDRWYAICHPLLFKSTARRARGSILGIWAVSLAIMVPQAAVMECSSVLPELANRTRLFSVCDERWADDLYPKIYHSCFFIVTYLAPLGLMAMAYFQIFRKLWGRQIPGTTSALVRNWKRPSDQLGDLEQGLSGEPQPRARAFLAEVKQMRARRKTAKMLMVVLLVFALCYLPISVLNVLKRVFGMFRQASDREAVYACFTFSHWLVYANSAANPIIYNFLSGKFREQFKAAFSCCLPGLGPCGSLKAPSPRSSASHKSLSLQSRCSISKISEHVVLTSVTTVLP
OX1R antag-2: antagonists of human orexin 1 receptor; inhibition, % at 5 µM; AID 434989; actives 0.43% (n = 330,000); CHO/OX1R cells, Fluo-8 calcium fluorescence, orexin A;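 active means inhibition above its plate's threshold, mean inhibition of all tested compounds on the plate plus 3 SD, cut at about 37% in these data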;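 further: 0% = orexin A challenge wells and 100% = SB-334867-A antagonist wells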
M1 PAM parental: counter-screen for M1 PAMs: effect in parental CHO-K1 cells; actives 0.02% (n = 360,000); activation, % at 3 µM; AID 602247; ATP EC20, Fluo-8 calcium fluorescence; 0% at ATP EC20, 100% at ATP max;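 active means activation above the run cutoff, the mean activation of all test compounds plus 3 SD, cut at about 40% in these data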;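 further: peak over basal fluorescence ratio in a 140 s read after ATP addition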
CHO parental Ca: counter-screen for OX1R antagonists: effect in parental CHO cells | parental CHO-K1, ATP-induced calcium, Fluo-8 fluorescence | inhibition, % at 5.6 µM | actives 0.63% (n = 330,000) | AID 463079;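 active means inhibition above that plate's mean sample inhibition plus 3 SD, cut at about 26% in these data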;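 further: 0% = ATP-challenged DMSO wells and 100% = DMSO wells without ATP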
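Test system: untransfected parental CHO cell line. Compound: one dose, 5.6 µM nominal. Detection: intracellular calcium via Fluo-8 no-wash fluorescent dye. Measure: % inhibition. Benchmarks: ATP-challenged DMSO wells low, unchallenged DMSO wells high.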
CHO-K1 Ca antag: nonselective inhibitor or artifact in parental CHO-K1 cells | AID 602250 | actives 0.6% (n = 360,000) | ATP-induced calcium, Fluo-8 fluorescence | inhibition, % at 3 µM;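 active means inhibition above a per-plate cutoff, the plate's mean sample inhibition plus 3 SD, cut at about 24% in these data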;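 further: 0% = DMSO plus EC80 ATP and 100% = DMSO alone without ATP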
CHO-K1 Ca ag: nonselective activator or artifact in parental CHO-K1 cells; actives 0.48% (n = 360,000); AID 602248; Fluo-8 calcium fluorescence; scaled to maximal ATP response, vehicle zero; activation, % at 3 µM; in the data active means activation above about 15%;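 further: untransfected CHO-K1 host cells lacking M1 receptor as counterscreen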
Numbers without * were called inactive; x = no result given.

SMILES | OX1R antag-1 | OX1R antag-2 | M1 PAM parental | CHO parental Ca | CHO-K1 Ca antag | CHO-K1 Ca ag
Cc1cccc(N(C(=O)Nc2ccc(Cl)cc2)C2=NCC(C)S2)n1 (stereo not drawn) | 25 | -12 | 3 | -1 | 11 | 15*
CCOC(=O)C1CCCN(c2ncnc3c2oc2ccccc23)C1 (stereo not drawn) | 89* | 55* | -8 | 40* | 24* | 4
Cc1sc2ncnc(NCc3ccccc3)c2c1C | 27 | 0 | 7 | 35* | 12 | 7
c1ccc(CN(Cc2ccccc2)C(c2ccnc3ccccc23)c2nnnn2-c2ccc3c(c2)OCCO3)cc1 (stereo not drawn) | x | x | 28 | x | -26 | 2
CC(C)N(C(=S)NCc1ccccc1)C(C)C | 5 | -8 | -6 | -8 | 26* | 0
CCOP(=O)(OCC)C(C)(C)NC(=O)Nc1ccc(Cl)c(Cl)c1 | 22 | 5 | 19 | -3 | -17 | 12
Cc1nc(NC(=O)c2ccccc2)sc1-c1csc(NCc2ccco2)n1 | 53* | 4 | 15 | -5 | -7 | 0
COc1ccc(N2C(=O)CC(N3CCN(S(=O)(=O)c4c(C)cc(C)cc4C)CC3)C2=O)cc1 (stereo not drawn) | 2 | -8 | 17 | -11 | -14 | 2
NNC(=O)CS(=O)(=O)c1ccc(Cl)cc1 | 4 | 7 | 6 | -12 | -1 | 5
Cc1ccc(C(c2sc3nc(C)nn3c2O)N2CCN(CCO)CC2)cc1 (stereo not drawn) | 13 | 0 | 12 | -8 | -2 | 1
O=C(O)/C=C\c1cn(-c2ccccc2)nc1-c1cc2ccccc2o1 | 76* | 15 | -16 | 10 | 8 | -1
Cc1cccc(NC(=S)NCCC(c2ccccc2)c2ccccc2)c1 | 11 | -33 | 16 | -28 | -8 | 5
CC(=O)Nc1ccc(O)c(-c2nc3ccccc3s2)c1 | 40 | -21 | -1 | -18 | 4 | 2
Cc1cc2nc(C3CCCN(C(=O)NCc4ccccc4)C3)[nH]c2cc1C (stereo not drawn) | 61* | -18 | 24 | -16 | -8 | 0
CN(C)S(=O)(=O)N1CCC(Oc2cccc(C(=O)NC3CCCCC3)c2)CC1 | 12 | -18 | 7 | -13 | 1 | 13
Cc1c(C(C)(C)O)[nH]c2cc(C(F)(F)F)ccc12 | 26 | -8 | 10 | -8 | -11 | 3
c1ccc(-c2nc(-c3ccc(-c4ccon4)s3)no2)cc1 | 5 | -6 | -5 | 0 | -5 | 0
NC(=O)c1ccc(/C=N/O)[n+](Cc2ccccc2)c1 | 24 | -1 | 3 | -1 | 1 | 0
Cc1ccc(NC(=O)CSc2nnc(C)c(=O)n2N)cc1Cl | 1 | -12 | -3 | -1 | -14 | 3
CC(C)(C)c1ccc(S(=O)(=O)NCC2CCCO2)cc1 (stereo not drawn) | 9 | -9 | 7 | 15 | -19 | 1
CCN(CC(=O)NC(C)(C)C)C(=O)c1ccc2c(c1)S(=O)(=O)c1ccccc1C2=O | 56* | -29 | -19 | -24 | 7 | 1
O=C(NCc1ccccn1)C1CCCN(S(=O)(=O)c2cccc3nsnc23)C1 (stereo not drawn) | 121* | -21 | 9 | -4 | -7 | 0
CCN(CC)c1ccc(C(=O)O)cc1 | 10 | -7 | -13 | -1 | 25* | 0
C#Cc1cccc(C(=O)N2CCCC(C(=O)c3ccc(OC)cc3C)C2)c1 (stereo not drawn) | 17 | -11 | -22 | -4 | 25* | 1
CCCc1cc(Nc2ccccc2OCC)n2ncnc2n1 | 6 | -28 | -7 | -15 | 28* | 0
SMILES | OX1R antag-1 | OX1R antag-2 | M1 PAM parental | CHO parental Ca | CHO-K1 Ca antag | CHO-K1 Ca ag
CCCCC1(C(=O)OCC)CC(CSC(=N)N)OC1=O (stereo not drawn) | 2 | -9 | 5 | -7 | 8 | 19*
CCOC(=O)C1CCCN(S(=O)(=O)c2ccc(S(=O)(=O)N3CCCC3)cc2)C1 (stereo not drawn) | 36 | 10 | -1 | 37* | -7 | 4
O=c1c2ccccc2c(C=Nc2ccc(S(=O)(=O)N3CCCCC3)cc2)c(O)n1-c1ccc(Cl)cn1 | 4 | -20 | 2 | -9 | -2 | 0
CN(C)C(CNC(=O)c1cc(Br)ccc1Cl)c1ccco1 (stereo not drawn) | 4 | 1 | -12 | 1 | 8 | 17*
COc1ccc(C(=O)CCc2ccccc2)c(O)c1 | 42 | -11 | -27 | -13 | 29* | 2
COc1ccc(CCC(=O)OCC(=O)Nc2sccc2C(N)=O)cc1OC | 36* | 46* | -15 | 47* | 26* | 15
COc1ccc(C(=O)N/N=C/c2ccc3cccc(OCc4ccccc4)c3n2)cc1 | 76* | -24 | 25 | -35 | 4 | 4
O=C(Nc1ccc(-n2nncc2-c2ccco2)cc1)c1cccc(F)c1 | 11 | -3 | -5 | -9 | 0 | 2
Cc1ccc(-c2noc(CCCC(=O)NC3CCCCC3)n2)cc1 | 9 | -7 | 27 | 40* | -10 | 13
CCOc1ccccc1NC(=O)CSc1nnc(CNC(=O)c2cc(OC)c(OC)c(OC)c2)o1 | 33 | -1 | -10 | -14 | -10 | 0
COc1cc(-c2coc3c(C(=O)NCc4ccc(N(C)C)cc4)cccc23)ccc1O | x | x | 9 | x | -8 | 1
O=C(CSc1nnc(SCc2ccccc2)s1)N/N=C/C=C\c1ccco1 | 9 | -15 | 17 | -15 | 9 | 16*
COc1ccc(C(=O)O/N=C(\N)c2ccccc2)c(OC)c1 | 16 | -33 | 12 | -10 | 8 | 7
O=C(Nc1cccc(Cl)c1)Nc1cc(S(=O)(=O)N2CCCCC2)ccc1Cl | 26 | -16 | -15 | -12 | 38* | 1
COc1ccc(/C=N/Nc2ncnc(Cl)c2N)cc1OC | 56* | -4 | 19 | -3 | -17 | 0
COc1cccc(CNS(=O)(=O)c2cc(Br)ccc2Br)c1 | x | x | 12 | x | -15 | 0
O=C(CN(c1ccc(Cl)c(Cl)c1)S(=O)(=O)c1ccccc1)N1CCc2ccccc2C1 | 74* | 40 | 16 | -14 | -8 | -1
O=C(c1ccc(S(=O)(=O)Nc2ccccc2)cc1)N1CCCC(C(F)(F)F)C1 (stereo not drawn) | 14 | 3 | -30 | 7 | 26* | 15*
Cc1ccc(S(=O)(=O)N2CCCC2C(=O)n2nc(C)cc2C)cc1 (stereo not drawn) | 7 | 3 | 15 | -14 | -5 | 0
CSCCC(NC(=O)c1ccc([N+](=O)[O-])cc1Cl)C(=O)OC(C)C(=O)NCc1ccco1 (stereo not drawn) | 49* | -23 | 5 | -16 | -5 | 1
COc1ccc(S(=O)(=O)/N=C2/NC(=O)/C(=C\c3cc(OC)c(OC)cc3[N+](=O)[O-])S2)cc1 | 8 | -3 | 18 | 1 | -7 | 1
COc1ccc(OC)c(S(=O)(=O)Oc2ccc(N)c3ccccc23)c1 | 43* | -13 | 18 | -3 | -3 | 1
